In data set [1] the test system is Mycobacterium tuberculosis. Briefly: Antitubercular activity against Mycobacterium tuberculosis H37Rv ATCC 27294 after 28 days by two-fold serial dilution method. The data set is classed as functional. Conditions: H37Rv ATCC 27294, 672 h. Summed up: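 Agar dilution on Middlebrook 7H11 with OADC, compound incorporated as two-fold serial dilutions. Inoculum from fresh 7H11/OADC slants, adjusted to 1 mg/mL wet weight in 0.05% Tween 80 saline and diluted 10^-2 to about 10⁷ cfu/mL, then spotted onto the drug-containing agar. Growth read after 28 days. MIC taken as the lowest concentration giving complete inhibition.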

Data set [2] has as its system Mycobacterium tuberculosis. The data set is described as follows: Antitubercular activity against Mycobacterium tuberculosis H37Rv ATCC 27294 after 28 days by two-fold serial dilution method in presence of efflux pump inhibitor verapamil. It is filed as functional. Conditions: H37Rv ATCC 27294, 672 h.
Data set [3] can be described thus: Cytotoxicity against mouse RAW264.7 cells assessed as growth inhibition at 50 uM after 72 hrs by MTT assay. It is filed as cell-based. Conditions: read-out: GI. The method in brief: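 RAW 264.7 cells were exposed to compound for 72 h. Viability was read as cellular conversion of MTT to formazan using a non-radioactive cell proliferation kit. Results were expressed as percentage growth inhibition.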
(Tetrazolium assays rely on reduction of a dye to a coloured formazan, in cell work by metabolically active cells.)

A short description of data set [4]: Selectivity index of cytotoxicity against mouse RAW264.7 cells to antitubercular activity against Mycobacterium tuberculosis H37Rv ATCC 27294. The data set is classed as toxicity, cell-based. As to conditions: read-out: Selectivity Index.

Each structure is given as a SMILES string. Converted amounts (≈) assume the structure as drawn.

By MIC is commonly meant the lowest concentration found to suppress growth. `CC(=O)N1CCc2c(sc(NC(=O)C3CCCCC3)c2C(N)=O)C1` gave an MIC in data set [1] of 71.4 µM (≈ 25 µg/mL).

Turning to `CN1CCc2c(sc(NC(=O)C3CCCCC3)c2C(N)=O)C1`, the values for the MIC in data set [2] and in data set [1] were 2.58 µM and 7.76 µM (≈ 2.49 µg/mL), respectively. Moreover, the inhibition at 72 h, 50 µM in data set [3] is 18.3%.

With `CC(=O)N1CCc2c(sc(NC(=O)c3cccs3)c2C(N)=O)C1`, the MIC in data set [2] amounted to 4.57 µM; in data set [1], 9.15 µM (≈ 3.2 µg/mL). Moreover, the selectivity ratio in data set [4] came out at 13.

As to `CC(=O)Nc1sc2c(c1C(N)=O)CCCCCC2`, the MIC in data set [2] stood at 9.36 µM; in data set [1] it was 18.7 µM (≈ 4.99 µg/mL). In data set [3], the inhibition at 72 h, 50 µM turned out to be 24.6%.

`NC(=O)c1c(NC(=O)c2ccccc2)sc2c1CCCCCC2`: the MIC stood at 5.06 µM in data set [2] and 15.2 µM (≈ 4.99 µg/mL) in data set [1]. Also, the inhibition at 72 h, 50 µM in data set [3] was 26.6%.

Regarding `COc1ccccc1C(=O)Nc1sc2c(c1C(N)=O)CCCCCC2`, the MIC in data set [2] was 6.96 µM; in data set [1], 13.9 µM (≈ 4.99 µg/mL). In addition, the inhibition at 72 h, 50 µM in data set [3] worked out at 24.8%.

For the compound `NC(=O)c1c(NC(=O)c2cccc([N+](=O)[O-])c2)sc2c1CCCCCC2`, the MIC in data set [2] is 16.7 µM; in data set [1] it was 16.7 µM (≈ 6.24 µg/mL). The inhibition at 72 h, 50 µM in data set [3] turned out to be 36.1%.

For the compound `Cc1ccc(C(=O)Nc2sc3c(c2C(N)=O)CCCCCC3)cc1`, the MIC worked out at 2.27 µM in data set [2] and 4.54 µM (≈ 1.55 µg/mL) in data set [1]. Besides, the inhibition at 72 h, 50 µM in data set [3] came to 20.5%.

In the case of `NC(=O)c1c(NC(=O)c2ccc(Oc3ccccc3)cc2)sc2c1CCCCCC2`, the MIC in data set [2] stood at 1.23 µM; in data set [1], 3.7 µM (≈ 1.56 µg/mL). The selectivity ratio in data set [4] was above 10. The inhibition at 72 h, 50 µM in data set [3] was 22.2%.

As for `NC(=O)c1c(NC(=O)c2cccc3ccccc23)sc2c1CCCCCC2`, the MIC in data set [2] amounted to 3.29 µM; in data set [1], 13.2 µM (≈ 4.99 µg/mL). Also, the inhibition at 72 h, 50 µM in data set [3] turned out to be 28.3%.

As to `NC(=O)c1c(NC(=O)C2CC2)sc2c1CCCCCC2`, the MIC was 8.53 µM in data set [2] and 17.1 µM (≈ 4.99 µg/mL) in data set [1]. For the same compound, the inhibition at 72 h, 50 µM in data set [3] worked out at 16.9%.

In the case of `NC(=O)c1c(NC(=O)C2CCCC2)sc2c1CCCCCC2`, the MIC was 9.73 µM in data set [2] and 9.73 µM (≈ 3.12 µg/mL) in data set [1]. Moreover, the inhibition at 72 h, 50 µM in data set [3] was 18.3%.

Regarding `NC(=O)c1c(NC(=O)C2CCCCC2)sc2c1CCCCCC2`, the MIC in data set [2] was 3.11 µM; in data set [1], 9.33 µM (≈ 3.12 µg/mL). For the same compound, in data set [3], the inhibition at 72 h, 50 µM amounted to 16.6%.

In the case of `CC(=O)N1CCc2c(sc(NC(=O)c3ccccc3)c2C(N)=O)C1`, the MIC in data set [1] is 72.7 µM (≈ 24.9 µg/mL).

For the compound `COc1ccccc1C(=O)Nc1sc2c(c1C(N)=O)CCN(C(C)=O)C2`, the MIC in data set [1] worked out at 66.8 µM (≈ 25 µg/mL).

Take `CC(=O)N1CCc2c(sc(NC(=O)c3cccc([N+](=O)[O-])c3)c2C(N)=O)C1`: in data set [1], the lowest concentration to inhibit growth (MIC) was 64.3 µM (≈ 25 µg/mL).

Take `CC(=O)N1CCc2c(sc(NC(=O)c3ccc(C)cc3)c2C(N)=O)C1`: inhibition of growth in data set [1] (MIC) required 69.8 µM (≈ 24.9 µg/mL).

Regarding `CC(=O)N1CCc2c(sc(NC(=O)c3ccc(Oc4ccccc4)cc3)c2C(N)=O)C1`, it took 57.3 µM (≈ 25 µg/mL) to inhibit growth in data set [1] (MIC).

Consider `CC(=O)N1CCc2c(sc(NC(=O)c3cccc4ccccc34)c2C(N)=O)C1`, for which, in data set [1], the MIC is 63.5 µM (≈ 25 µg/mL).

Compound `CC(=O)N1CCc2c(sc(NC(=O)C3CC3)c2C(N)=O)C1` registered an MIC in data set [1] of 81.2 µM (≈ 24.9 µg/mL).

As to `CC(=O)N1CCc2c(sc(NC(=O)C3CCCC3)c2C(N)=O)C1`, it took 74.4 µM (≈ 25 µg/mL) to inhibit growth in data set [1] (MIC).

The compound `CC(=O)Nc1sc2c(c1C(N)=O)CCN(C)C2` gave an MIC in data set [1] of 39.4 µM (≈ 9.99 µg/mL).

`CN1CCc2c(sc(NC(=O)c3ccccc3)c2C(N)=O)C1` returned an MIC in data set [1] of 37.9 µM (≈ 11.9 µg/mL).

In turn, `COc1ccccc1C(=O)Nc1sc2c(c1C(N)=O)CCN(C)C2` registered an MIC in data set [1] of 36.1 µM (≈ 12.5 µg/mL).

Consider `CN1CCc2c(sc(NC(=O)c3cccc([N+](=O)[O-])c3)c2C(N)=O)C1`, for which 34.6 µM (≈ 12.5 µg/mL) was the least that counted as inhibitory in data set [1] (MIC).

As to `Cc1ccc(C(=O)Nc2sc3c(c2C(N)=O)CCN(C)C3)cc1`, the MIC in data set [1] was 37.9 µM (≈ 12.5 µg/mL).

On to `CN1CCc2c(sc(NC(=O)c3ccc(Oc4ccccc4)cc3)c2C(N)=O)C1`, for which, in data set [1], the MIC worked out at 30.6 µM (≈ 12.5 µg/mL).

In the case of `CN1CCc2c(sc(NC(=O)c3cccc4ccccc34)c2C(N)=O)C1`, the results for the MIC in data set [2] and in data set [1] were 8.53 µM and 17.1 µM (≈ 6.24 µg/mL), respectively. Besides, in data set [3], the inhibition at 72 h, 50 µM turned out to be 28.4%.

As for `CN1CCc2c(sc(NC(=O)C3CC3)c2C(N)=O)C1`, the MIC in data set [2] amounted to 2.78 µM; in data set [1] it was 5.57 µM (≈ 1.56 µg/mL). For the same compound, the inhibition at 72 h, 50 µM in data set [3] was determined as 22.2%.

`CN1CCc2c(sc(NC(=O)C3CCCC3)c2C(N)=O)C1`: the MIC was 5.06 µM in data set [2] and 5.06 µM (≈ 1.56 µg/mL) in data set [1]. Also, in data set [3], the inhibition at 72 h, 50 µM was determined as 18.2%.

In data set [1], `CC(=O)Nc1sc2c(c1C(N)=O)CCN(C(C)=O)C2` came in with an MIC of 88.6 µM (≈ 24.9 µg/mL).

Turning to `O=C(O)c1cn(C2CC2)c2cc(N3CCNCC3)c(F)cc2c1=O` [CIPROFLOXACIN], the MIC turned out to be 9.41 µM in data set [2] and 9.41 µM (≈ 3.12 µg/mL) in data set [1].

For `CC[C@@H](CO)NCCN[C@@H](CC)CO` [ETHAMBUTOL], the MIC in data set [2] worked out at 3.82 µM; in data set [1], 7.64 µM (≈ 1.56 µg/mL).

Take `NNC(=O)c1ccncc1` [ISONIAZID]: the MIC in data set [2] came out at 0.72 µM; in data set [1], 0.72 µM (≈ 0.0987 µg/mL).

The values are drawn from ChEMBL document CHEMBL3124864, “Development of antimycobacterial tetrahydrothieno[2,3-c]pyridine-3-carboxamides and hexahydrocycloocta[b]thiophene-3-carboxamides: Molecular modification from known antimycobacterial lead” (Eur J Med Chem, 2014).
